Test results reported in ChEMBL document CHEMBL1681721, “Synthesis, in vitro antimalarial and cytotoxicity of artemisinin-aminoquinoline hybrids” (Bioorg Med Chem Lett, 2011).
pIC50: −log10 of the molar value.

Legend:
Plasmodium falciparum [1] = assay: Antiplasmodial activity against chloroquine-sensitive Plasmodium falciparum D10 by lactate dehydrogenase assay; format: functional, organism-based
In short: (§1)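 IC50s measured in vitro against P. falciparum D10 (chloroquine-sensitive) and Dd2 (chloroquine-resistant). Compounds insoluble in the test medium were added as suspensions in DMSO. Chloroquine served as the reference antimalarial. Values are averages over n data sets.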

Plasmodium falciparum [2] = assay: Antiplasmodial activity against chloroquine-resistant Plasmodium falciparum Dd2 by lactate dehydrogenase assay; format: functional, organism-based; in short: as §1
Plasmodium falciparum [3] = assay: Resistance index, ratio of IC50 for chloroquine-resistant Plasmodium falciparum Dd2 to IC50 for chloroquine-sensitive Plasmodium falciparum D10; format: functional
In short: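 Calculated as IC50 (Dd2) / IC50 (D10), using IC50s from the parallel in vitro assays on both P. falciparum strains.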

CHO = assay: Cytotoxicity against CHO cells by MTT assay; format: cell-based, Cricetulus griseus
In short: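 MTT viability assay on Chinese hamster ovary (CHO) cells, with emetine as the reference drug. IC50 is the average of n data sets.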

[4] = Selectivity index, ratio of IC50 for CHO cells to IC50 for chloroquine-sensitive Plasmodium falciparum D10; format: toxicity, cell-based; conditions: hamster; for Selectivity Index: cho; for selectivity ratio: CHO cells, read-out: Selectivity Index
In short: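 Calculated as IC50 (CHO, MTT assay) / IC50 (P. falciparum D10), using IC50s measured in this work.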

Plasmodium falciparum [5] = assay: Ratio of chloroquine IC50 to compound IC50 for chloroquine-resistant Plasmodium falciparum Dd2; format: functional

Row | Compound | pIC50 (Plasmodium falciparum [1]) | pIC50 (Plasmodium falciparum [2]) | Ratio IC50 (Plasmodium falciparum [3]) | pIC50 (CHO; cho) | Selectivity Index [4] | pIC50 (Plasmodium falciparum [1]; Plasmodium falciparum, D10) | pIC50 (CHO; Cricetulus griseus, CHO) | selectivity ratio [4] | Ratio IC50 (Plasmodium falciparum [5]) | pIC50 (Plasmodium falciparum [2]; Plasmodium falciparum, Dd2)
1 | C[C@H]1[C@@H](OCCNCCNc2ccnc3cc(Cl)ccc23)O[C@@H]2O[C@@]3(C)CC[C@H]4[C@H](C)CC[C@@H]1[C@@]24OO3 | 7.07 | 6.82 | 2 | 4.48 | 391 |  |  |  |  | 
2 | C[C@H]1[C@@H](OCCNCCNc2ccnc3cc(Cl)ccc23)O[C@@H]2O[C@@]3(C)CC[C@H]4[C@H](C)CC[C@@H]1[C@@]24OO3.O=C(O)C(=O)O | 7.67 | 7.59 | 1 | 5.79 | 77 |  |  |  |  | 
3 | C[C@H]1[C@@H](OCCNCCCNc2ccnc3cc(Cl)ccc23)O[C@@H]2O[C@@]3(C)CC[C@H]4[C@H](C)CC[C@@H]1[C@@]24OO3 | 6.93 | 6.74 | 2 | 4.43 | 317 |  |  |  |  | 
4 | C[C@H]1[C@@H](OCCNCCCNc2ccnc3cc(Cl)ccc23)O[C@@H]2O[C@@]3(C)CC[C@H]4[C@H](C)CC[C@@H]1[C@@]24OO3.O=C(O)C(=O)O | 7.85 | 7.70 | 1 | 6.77 | 12 |  |  |  |  | 
5 | C[C@H]1[C@@H](OCCNc2ccc(Nc3ccnc4cc(Cl)ccc34)cc2)O[C@@H]2O[C@@]3(C)CC[C@H]4[C@H](C)CC[C@@H]1[C@@]24OO3 | 7.52 | 7.16 | 2 |  |  |  |  |  |  | 
6 | C[C@H]1[C@@H](OCCNc2ccc(Nc3ccnc4cc(Cl)ccc34)cc2)O[C@@H]2O[C@@]3(C)CC[C@H]4[C@H](C)CC[C@@H]1[C@@]24OO3.O=C(O)C(=O)O |  | 7.52 | 2 |  |  | 7.76 | 4.45 | 2040 |  | 
7 | CC(CNc1ccnc2cc(Cl)ccc12)NCCO[C@H]1O[C@@H]2O[C@@]3(C)CC[C@H]4[C@H](C)CC[C@@H]([C@H]1C)[C@@]24OO3 (stereo not given in full) | 7.91 | 7.77 | 1 | 5.47 |  |  |  | 279 | 9 | 
8 | CC(CNc1ccnc2cc(Cl)ccc12)NCCO[C@H]1O[C@@H]2O[C@@]3(C)CC[C@H]4[C@H](C)CC[C@@H]([C@H]1C)[C@@]24OO3.O=C(O)C(=O)O (stereo not given in full) |  |  | 1 |  | 184 | 7.83 | 5.56 |  | 7 | 7.68
9 | C[C@H]1[C@@H](OCCN2CCN(c3ccnc4cc(Cl)ccc34)CC2)O[C@@H]2O[C@@]3(C)CC[C@H]4[C@H](C)CC[C@@H]1[C@@]24OO3 |  |  | 2 |  |  | 7.51 | 5.23 | 193 |  | 7.16
10 | C[C@H]1[C@@H](OCCN2CCN(CCNc3ccnc4cc(Cl)ccc34)CC2)O[C@@H]2O[C@@]3(C)CC[C@H]4[C@H](C)CC[C@@H]1[C@@]24OO3 | 6.70 | 6.56 | 1 |  |  |  |  |  |  | 
11 | C[C@H]1[C@@H](OCCN2CCN(CCNc3ccnc4cc(Cl)ccc34)CC2)O[C@@H]2O[C@@]3(C)CC[C@H]4[C@H](C)CC[C@@H]1[C@@]24OO3.O=C(O)C(=O)O | 7.54 | 7.53 | 1 |  |  |  | 5.63 | 80 |  | 
12 | C[C@H]1[C@@H](O)O[C@@H]2O[C@@]3(C)CC[C@H]4[C@H](C)CC[C@@H]1[C@@]24OO3 [ARTENIMOL] |  |  | 0.4 |  |  |  |  |  |  | 
13 | CC[C@H]1CN2CCc3cc(OC)c(OC)cc3[C@@H]2C[C@@H]1C[C@H]1NCCc2cc(OC)c(OC)cc21 [EMETINE] |  |  |  |  |  |  | 6.72 |  |  | 
